Efflux pump inh = inhibitors of Candida efflux pumps in yeast, primary screen, S. cerevisiae, Nile Red, multiplex | S. cerevisiae Candida pump triplex | inhibition, % at 10 µM | hit rate 0.44% among 330,000 | AID 485275, 2010;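 active means plate passing quality check with inhibition over a set limit, or well fluorescence over plate mean plus 4 SD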;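 further: Nile Red retained in pooled yeast measured as flow cytometry median fluorescence; higher means more Nile Red kept so more efflux inhibition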
ARNT TACC3 PPI = disruptors of ARNT/TACC3 protein interaction, primary screen, biochemical, AlphaScreen, single concentration. Transforming acidic coiled-coil-containing protein 3 (Homo sapiens), Q9Y6A5. AlphaScreen His-ARNT PAS-B/GST-TACC3 binding, luminescence; TACC3 fragment carries E629A point mutation. inhibition, % at 9.99 µM. hit rate 0.66% among 390,000. AID 623870, 2012;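 active means mean inhibition of replicates at least 50% and at least half of replicates each reaching 50%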
SUMO Mot1 rescue = yeast Mot1-301 growth rescue at high temperature, primary screen, SUMOylation pathway inhibitor project, S. cerevisiae, ATP luminescence, 38.5C. growth rescue, % at 18.8 µM. hit rate 1% among 320,000. S. cerevisiae Mot1-301 growth rescue; percent above DMSO median, 100 means doubled;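 active means every valid replicate shows activation above 250% relative to neutral control wells; inactive means the rest, any valid replicate at or below 250%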
cardiac RTF act = cardiac RTF calcium sensitivity activators, primary screen, biochemical, IANBD-TnC fluorescence, EC20 calcium | Troponin I, cardiac muscle (Homo sapiens) + Troponin T, cardiac muscle (Homo sapiens) + … | IANBD-labeled TnC RTF fluorescence at EC20 calcium; 0% EC20 calcium, 100% full calcium | activation, % at 7.2 µM | hit rate 0.24% among 340,000;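 active means activation above the mean over all tested compounds plus 3 SD, cut at about 30% in these data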;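 further: rise in fluorescence read as greater calcium sensitivity of cardiac thin filaments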
UCH37 inh = inhibitors of human UCH37 deubiquitinase, primary screen, biochemical, Ub-AMC cleavage, fluorescence; hit rate 0.33% among 330,000; inhibition, % (concentration not given with the values); Ubiquitin carboxyl-terminal hydrolase isozyme L5 (Homo sapiens), Q9Y5K5; purified proteasome/UCH37; AID 588478, 2011;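 active means mean inhibition over replicate wells above about 20%, limit read from the data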
Target sequence (Q9Y5K5 whole entry, looked up): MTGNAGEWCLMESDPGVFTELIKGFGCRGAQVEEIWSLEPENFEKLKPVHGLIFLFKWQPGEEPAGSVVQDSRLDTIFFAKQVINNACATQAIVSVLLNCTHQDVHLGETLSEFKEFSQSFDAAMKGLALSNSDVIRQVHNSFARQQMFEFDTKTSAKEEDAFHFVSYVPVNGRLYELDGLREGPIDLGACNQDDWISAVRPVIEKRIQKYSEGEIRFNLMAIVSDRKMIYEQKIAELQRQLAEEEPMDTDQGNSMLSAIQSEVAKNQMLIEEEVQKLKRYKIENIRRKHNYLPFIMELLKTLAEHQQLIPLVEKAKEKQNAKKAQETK
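Material: Human UCH37 enzyme supplied as purified proteasome complex | Schedule: 30 min compound-proteasome preincubation then 25 min substrate reaction, room temperature | Detection: AMC fluorescence from Ub-AMC cleavage, excitation 355 nm, emission 460 nm | Benchmarks: Wells without proteasome as full block, compound-free enzyme plus substrate as uninhibited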
RTF Ca sens inh = cardiac RTF calcium sensitivity inhibitors, primary screen, biochemical, IANBD-TnC fluorescence, EC70 calcium; Troponin I, cardiac muscle (Homo sapiens) + Troponin T, cardiac muscle (Homo sapiens) + …; IANBD-labeled cardiac RTF, Ca2+ fluorescence; inhibition, % at 7.15 µM; hit rate 0.12% among 340,000; AID 493244, 2011;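 active means inhibition above the mean inhibition of all tested compounds plus 3 SD, cut at about 17% in these data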;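 further: assay run at fixed EC70 calcium of 1.6 mM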
A number is an active result; n = inactive; x = not tested or not shown; + = active, no number; ! = not confirmed by another sample. Only some compounds are listed: those with a hit (about 2.1% of all), similar ones and a draw of the others.

SMILES	Efflux pump inh	ARNT TACC3 PPI	SUMO Mot1 rescue	cardiac RTF act	UCH37 inh	RTF Ca sens inh
Oc1ccccc1C=NCCN1CCN(CCN=Cc2ccccc2O)C1c1ccccc1O (stereo not drawn)	x	71.3	x	n	n	n
CCCCOc1ccc(C(=O)Oc2cc(C)[nH]c(=O)c2[N+](=O)[O-])cc1	n	46	n	n	n	n
N#CC1=C(N)SC(N)=C(C#N)C1CCc1ccccc1	n	x	n	39	n	n
OCCNc1nc(Nc2ccccc2Oc2ccccc2)nc(N2CCCC2)n1	n	23	n	n	n	n
Cc1c(C(=O)N/N=C/c2ccccn2)nnn1-c1nonc1N	n	43	n	n	x	n
O=C1C2C(C(=O)N1N=Cc1ccc(N3CCCCC3)o1)C1C=CC2C12CC2 (stereo not drawn)	x	x	x	x	n	x
CN1CCC2(CC1)C1CN(C)CC=C1C(C#N)=C(N)C2(C#N)C#N (stereo not drawn)	n	n	n	37	n	n
CCS(=O)(=O)NCc1ccc2[nH]c3c(c2c1)CCCC3	1.3	x	n	x	x	x
O=c1[nH][nH]c2c(N=Cc3ccccc3O)ccc(F)c12	x	69.0	x	n	n	34.4
O=C(NN=Cc1ccc([N+](=O)[O-])o1)c1ccc2c(c1)OCO2	x	x	x	x	n	x
CC(=NNC(=O)C1CC1)c1ccc2c(c1)OCCO2	x	x	x	x	n	x
N/C(=N\NC(=O)Nc1ccc(Cl)cc1)c1ccccn1	n	66	n	n	n	n
Cc1cc(C(F)(F)F)nn1CC(=O)N(C)C1CCCCC1	n	n	n	n	32.0	n
Nc1nc(N)c2sc3nc4c(cc3c2n1)CCC4	n	76.1	n	n	n	n
S=C1NC2(CCCCC2)NN1c1ccccc1	n	n	363.8	n	n	n
CC(C)(C)C(=O)C=c1[nH]c(=O)c(=Cc2ccc(F)cc2)s1	x	x	x	x	n	x
CCOC(=O)C1Nc2ccccc2C2C(O)C(O)CC12 (stereo not drawn)	n	n	n	79.9	n	n
COc1cccc(C(=O)Nc2nnc(-c3ccc(Cl)cc3)o2)c1	n	n	n	n	n	n
N#Cc1ccc(N=c2ssnc2Cl)cc1	n	n	303!	n	n	n
COC(=O)/C=C/C(=O)N1CCN(c2ccccc2C)CC1	n	n	439	n	n	n
Oc1ccccc1/C=N/Nc1nccnc1Cl	n	67	n	n	x	n
Cc1csc(N)n1	n	n	n	n	21	n
N#Cc1ccccc1CSc1nnc(Cc2ccccc2)o1	n	n	348	n	n	n
COc1ccc2c(c1)CCc1c(C(=O)NC3CCCCC3)noc1-2	n	45.8	n	n	n	n
Cc1c(C=NNC(=O)c2cc(=O)[nH]c(=O)[nH]2)c2ccccn2c1C(=O)c1ccccc1	x	x	x	x	n	x
SMILES	Efflux pump inh	ARNT TACC3 PPI	SUMO Mot1 rescue	cardiac RTF act	UCH37 inh	RTF Ca sens inh
CN(C)c1ccc(N=Cc2cccn2C)cc1	n	60.2	n	n	x	n
Cc1ncc(CO)c(C=NNC(=O)c2cccc(S(=O)(=O)N3CCCC3)c2)c1O	x	x	x	x	n	x
O=C(NCc1ccccn1)C(=O)N/N=C/c1ccccc1O	n	64	n	n	x	n
CCO/C(=C/c1sc2ccc(OC)cc2[n+]1CCCS(=O)(=O)[O-])CC	n	n	n	n	21	n
ON=C1CCCc2c1nc(-c1ccccc1F)n2O	x	x	x	x	n	x
Cc1nc2ccccc2c(=O)n1N=Cc1ccc(O)c(O)c1O	x	x	x	x	n	x
COc1ccc(C=NN=Cc2ccc(OC)cc2)cc1	x	x	x	x	n	x
CCN1CCN(c2c(/C=C3\SC(=S)N(Cc4ccco4)C3=O)c(C)c(C#N)c(=O)n2C)CC1	n	n	n	62	n	n
CCOC(=O)NN=C1CCS(=O)(=O)c2ccc(Cl)cc21	x	x	x	x	n	x
Cc1ccc(C=NN2C(=S)SC(C)(C)C2N(O)C(=O)Nc2ccc([N+](=O)[O-])cc2)cc1 (stereo not drawn)	x	x	x	x	n	x
COc1ccc(C2CC2C(=NO)c2ccccn2)cc1 (stereo not drawn)	x	x	x	x	n	x
NC(=S)NN=Cc1ccccc1[N+](=O)[O-]	x	x	x	x	n	x
COc1ccc(CN2CSC(=S)N(Cc3ccc(OC)cc3)C2)cc1	n	n	328.2	n	n	n
O=[N+]([O-])c1cccc(-c2ccc(C(=S)N3CCOCC3)o2)c1	n	x	n	n	n	n
CCN1C(=O)CSC1=Nc1ccc(Cl)c(Cl)c1	n	+	n	n	n	n
Cc1ccc(S(=O)(=O)c2c(N)n(N=Cc3ccco3)c3nc4ccccc4nc23)cc1C	x	x	x	x	n	x
Fc1ccccc1CNc1ccc(Cl)cc1	n	n	n	n	n	n
CCOc1cc(C=NNC(=O)c2ccc(CN3CCOCC3)cc2)ccc1OC	x	x	x	x	n	x
O=S1(=O)Nc2c(ccc3cccnc23)-c2ccccc21	n	69	+	n	n	n
CCN1CCN(Cc2c(O)ccc3c2O/C(=C\c2ccccc2)C3=O)CC1	n	x	n	n	n	n
CCOc1cccc(-c2c(C(=O)N/N=C(\C)c3ccccn3)nnn2-c2nonc2N)c1	n	92	n	n	x	n
COc1cccc(/C=N/c2nc3ccccc3[nH]2)c1O	n	n	n	186.7	x	n
COc1ccc(NC(=O)CSc2nnc(Cn3cnc([N+](=O)[O-])n3)n2C)cc1	n	n	343.9	n	n	n
Cc1cc2c(NC(=O)Nc3ccc(F)cc3)cccc2nn1	n	n	n	n	n	n
Cc1cc(C)n2nc3nc4c(cc3c2n1)CCCC4	n	n	n	31	n	n
CC(Sc1nc(N)cc(=O)[nH]1)C(=O)NC1CCCCC1 (stereo not drawn)	n	n	+	n	n	n
O=C(NCCc1ccccc1)c1c(O)c2cccc3c2n(c1=O)CC3	n	n	n	n	n	n

Screens: PubChem BioAssay, several laboratories
